Sampled rows, rich in hits. Any-hit rate of the full collection: about 4%.
KCC2 mod: KCC2 cotransporter modulators, thallium flux, primary screen, cell-based, HEK293 KCC2, FluoZin-2 fluorescence, MLSMR | Solute carrier family 12 member 5 (Homo sapiens), Q9H2X9 | KCC2 cells, thallium flux FluoZin-2 fluorescence | B-score of Tl+ flux slope (higher = more flux/activation; lower = inhibition) at 10 µM | actives 2.2% (n = 190,000) | AID 1456, 2008;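 active means thallium flux slope and its plate-corrected score both differing from the plate sample mean at a set confidence after two filtering rounds, in either direction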;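 further: slope of fluorescence scaled to starting intensity during 10 to 20 s after thallium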
MT stabilizer: microtubule stabilizers in HeLa cells, primary screen, imaging, high-content imaging; HeLa tubulin immunostaining HCS, 24 h; share of cells brighter than vehicle mean+2SD; % tubulin-high responders, % at 10 µM; actives 0.83% (n = 200,000);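 active means plate Z-score above 3 for both tubulin-high and condensed-nucleus cell shares, with cell loss under 80%, at 10 µM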;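 further: anti alpha tubulin signal scored within the nucleus-defined area of each cell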
Pf gametocyte: late stage P. falciparum gametocyte viability inhibitors, primary screen, ATP luminescence, HTS; P. falciparum stage V gametocytes, 24 h; inhibition, % at 10.9 µM; actives 0.065% (n = 150,000); AID 743093, 2013;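 active means inhibition above the mean plus 3 SD of compounds within the control limits, set per campaign, cut at about 38% in these data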;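 further: 0% = DMSO wells and 100% = medium only without gametocytes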
bCat nuc transl: modulators of beta-catenin nuclear translocation, primary screen, imaging, HeLa cells, immunofluorescence, high-content; nuclear translocation activity, % at 5 µM; actives 0.3% (n = 190,000); AID 1665, 2009;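 active means nuclear translocation activity above 50% at 5 µM, with a well cell count of 50 or more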;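 further: per-cell ratio of nuclear to cytoplasmic median beta-catenin stain intensity; plate controls were DMSO negative control for no effect and GSK-3 inhibitor IX positive control for full effect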
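Test system: human HeLa cell line; Doses: 5 µM primary, 0.02–20 µM confirmation; Incubation: 24 h compound exposure, 37°C; Detection: beta-catenin immunofluorescence imaging with DAPI; Read-out: beta-catenin nuclear/cytoplasmic ratio, % activation.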
WT yeast gro inh: growth inhibition of WT strain, primary screen, mitochondrial fusion inhibitor project, WT and mutant strains, chemical genetic; inhibition, % at 10 µM; actives 2.1% (n = 190,000); mitochondrial fusion phenotypic screen; in the data active means inhibition above about 58%; tested in S. cerevisiae
* hit, by the source's call.

`CCOc1ccc(/C=C2\SC(N3CCc4ccccc4C3)=NC2=O)cc1` gave KCC2 mod -0.919, MT stabilizer 2.8, Pf gametocyte -11.2, bCat nuc transl -7.0 and WT yeast gro inh 35.6.
For O=S(Cc1ccc(Br)cc1)Cc1nnc(SCc2c(F)cccc2Cl)n1-c1ccccc1 (stereo unspecified) the results were KCC2 mod -2.08, MT stabilizer 4.0, Pf gametocyte -15.7, bCat nuc transl -2.6 and WT yeast gro inh 76.9*.
For CCOC(=O)c1c(NC(=O)CN2CCN(C)CC2)sc(C(=O)Nc2ccccc2)c1C the results were KCC2 mod -0.398, MT stabilizer 35.7*, bCat nuc transl -1.1 and WT yeast gro inh 5.6.
Screening CN(/N=C\c1ccc(O)c(O)c1)c1nc(-c2ccccc2)cc(-c2ccccc2)n1 returned KCC2 mod 1.14, MT stabilizer 4.1, Pf gametocyte -26.0, bCat nuc transl 2.3 and WT yeast gro inh 71.1*.
Screening O=S(=O)(Cc1ccccc1)N=Nc1c(O)[nH]c2ccc(Br)cc12 returned bCat nuc transl 0.5.
Oc1ccc(-c2nc3c4c(ncn3n2)-c2ccccc2CC42CCCC2)cc1 was read as KCC2 mod 0.0348, MT stabilizer 2.2, bCat nuc transl 3.6 and WT yeast gro inh 96.0*.
`COc1ccccc1CNC(=O)COC(=O)CCC(=O)c1cccs1` gave KCC2 mod -0.923, MT stabilizer 4.0, Pf gametocyte -20.9, bCat nuc transl 0.7 and WT yeast gro inh -13.9.
CCCC(=O)NC(=S)Nc1ccc(C(C)=O)cc1 was read as KCC2 mod -0.0439, MT stabilizer 2.7, Pf gametocyte 28.3, bCat nuc transl 0.0 and WT yeast gro inh 3.1.
Screening O=C(COC(=O)c1cc(-c2cccc(Br)c2)nc2ccccc12)NCC1CCCO1 (stereo unspecified) returned KCC2 mod -0.236, MT stabilizer 4.3, bCat nuc transl 2.0 and WT yeast gro inh 71.1*.
CCOC(=O)c1[nH]c2cc3c(cc2c1NC(=O)CN1CCN(CCO)CC1)OCO3 was read as KCC2 mod -1.4, Pf gametocyte -9.6 and bCat nuc transl -0.2.
For COC(=O)c1ccc2c(=O)n(Cc3ccc(C(=O)NC(C)C)cc3)c(=S)[nH]c2c1 the results were KCC2 mod 0.261, MT stabilizer 3.3, Pf gametocyte 0.7, bCat nuc transl -2.6 and WT yeast gro inh -6.3.
For COc1cc2c(cc1OC)C(c1cccs1)N(C(=O)c1ccncc1)CC2 (stereo unspecified) the results were KCC2 mod -0.527, MT stabilizer 22.8*, Pf gametocyte -19.0, bCat nuc transl 31.5 and WT yeast gro inh 8.8.
O=[N+]([O-])c1ccc(N=Nc2c(Cl)cc(O)cc2Cl)cc1 was read as KCC2 mod 7.5* and bCat nuc transl 0.7.
Screening N=c1c2c(n(Cc3ccc(F)cc3)c3c1CCC3)CCC2 returned MT stabilizer 2.8, bCat nuc transl 2.1 and WT yeast gro inh 65.6*.
CC(N)=Nc1ccc([N+](=O)[O-])cc1 was read as KCC2 mod 0.415, MT stabilizer 2.0, Pf gametocyte 12.9, bCat nuc transl 0.3 and WT yeast gro inh -11.3.
For COc1cc(/C=N/NC(=O)c2cc(-c3ccccc3)nc3ccccc23)cc(OC)c1O the results were Pf gametocyte -4.5.
Cc1c(NC(=S)N/C(=N/S(=O)(=O)c2ccccc2)c2ccccc2)c(=O)n(-c2ccccc2)n1C was read as KCC2 mod -0.331, Pf gametocyte -35.9 and bCat nuc transl 0.7.
For CN(C)/C=C/C(=O)c1ccc(-c2ccc(Cl)cc2Cl)o1 the results were KCC2 mod 0.291, MT stabilizer 4.1, Pf gametocyte -9.8, bCat nuc transl 4.2 and WT yeast gro inh 4.9.
`O=C(Nc1nnc(-c2ccc(F)cc2)o1)c1cc(Cl)sc1Cl` gave KCC2 mod 53.7*, MT stabilizer 1.7, Pf gametocyte -16.7, bCat nuc transl 1.1 and WT yeast gro inh 64.1.
`COc1cccc(-c2nnc3sc(C4CCCCC4)nn23)c1` gave KCC2 mod -0.191, MT stabilizer 2.7, Pf gametocyte -16.2 and WT yeast gro inh -10.7.
Screening Cc1ccccc1CNC(=O)c1ccc(Cl)c([N+](=O)[O-])c1 returned KCC2 mod -0.621, MT stabilizer 0.6, Pf gametocyte -6.0, bCat nuc transl -1.8 and WT yeast gro inh 46.2.
`CCOC(=O)C1CCN(c2c(C(=O)c3ccccc3)cnc3ccc(CC)cc23)CC1` gave KCC2 mod -0.472, MT stabilizer 7.2, bCat nuc transl -0.7 and WT yeast gro inh 75.5*.
Screening COc1ccc(C(=O)Nc2cccc(OC)c2)cc1 returned MT stabilizer 1.8, bCat nuc transl 0.3 and WT yeast gro inh 13.4.
`CCc1c(C)nc(SCC(N)=O)c(C#N)c1C` gave KCC2 mod -0.0976, MT stabilizer 1.4 and bCat nuc transl -9.6.
CCc1ccc(CCC(=O)Nc2ccccc2C(=O)O)o1 was read as KCC2 mod -1.1, MT stabilizer 3.2, Pf gametocyte -9.1, bCat nuc transl 0.9 and WT yeast gro inh 77.3*.
For O=C(Nc1ccc(Cl)cc1)Nc1ccc(Cl)c(Cl)c1 the results were Pf gametocyte -15.6.
CC(C)CC(=O)NC(=S)Nc1ccccc1F was read as KCC2 mod -0.64, MT stabilizer 1.8, bCat nuc transl -0.6 and WT yeast gro inh 17.4.
`Cc1cccc(NC(=S)NC(C)(C)CC(C)(C)C)c1` gave KCC2 mod 0.704, MT stabilizer 5.2, Pf gametocyte -32.4, bCat nuc transl -1.7 and WT yeast gro inh 68.5*.
CCc1ccc(NC(=S)NNC(=O)c2ccccc2OC(F)F)cc1 was read as KCC2 mod 17.9*, MT stabilizer 16.5*, bCat nuc transl 12.6 and WT yeast gro inh 5.7.
`Cc1cc(N2CCN(c3nc(-c4ccccc4)cs3)CC2)c2ccccc2n1` gave KCC2 mod 0.255, MT stabilizer 1.3, Pf gametocyte -5.6, bCat nuc transl -1.9 and WT yeast gro inh 70.2*.
COc1ccc(O)c(C(=O)CC(=O)c2ccccc2)c1 was read as KCC2 mod 21.6*, MT stabilizer 26.1, bCat nuc transl 3.9 and WT yeast gro inh 6.8.
Screening CCCCn1c(CN2CCN(c3cccc(Cl)c3)CC2)nc2c1c(=O)n(C)c(=O)n2C returned KCC2 mod -2.37, MT stabilizer 2.2, Pf gametocyte -2.5 and WT yeast gro inh 71.8*.
`CN(C)C(CNC(=S)Nc1ccc(Cl)cc1)c1cccnc1` (stereo unspecified) gave KCC2 mod 0.944, MT stabilizer 2.2, Pf gametocyte 4.9, bCat nuc transl -1.0 and WT yeast gro inh -7.8.
